Measurements: ChEMBL document CHEMBL4177676, “Discovery of new antimalarial agents: Second-generation dual inhibitors against FP-2 and PfDHFR via fragments assembely” (Bioorg Med Chem, 2017)
Where a name gives a salt, the structure may show the parent alone. Calls of active or inactive are those of the source. The rule behind the calls is not given here.

How the values were obtained:
[1] = biological target: T1, Falcipain 2 (Plasmodium falciparum) (UniProt Q9N6S8); assay: Inhibition of Plasmodium falciparum FP2 at 10 uM using Z-Leu-Arg-AMC as substrate preincubated for 30 min followed by substrate addition measured after 30 mins by spectrofluorimetric method
T1 sequence (whole entry): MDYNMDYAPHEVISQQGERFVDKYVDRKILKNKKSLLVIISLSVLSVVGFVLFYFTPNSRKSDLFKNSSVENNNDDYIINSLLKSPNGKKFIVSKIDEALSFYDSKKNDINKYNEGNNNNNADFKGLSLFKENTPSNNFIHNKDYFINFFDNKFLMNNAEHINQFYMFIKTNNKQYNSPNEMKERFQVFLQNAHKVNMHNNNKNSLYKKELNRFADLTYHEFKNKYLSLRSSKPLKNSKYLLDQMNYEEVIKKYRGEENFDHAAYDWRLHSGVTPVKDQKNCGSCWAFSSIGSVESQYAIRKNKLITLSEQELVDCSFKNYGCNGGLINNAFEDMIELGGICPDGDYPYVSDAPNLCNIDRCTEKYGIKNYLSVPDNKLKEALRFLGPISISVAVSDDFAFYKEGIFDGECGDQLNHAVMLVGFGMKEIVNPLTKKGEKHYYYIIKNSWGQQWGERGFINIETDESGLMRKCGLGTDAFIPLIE
Procedure, shortened: (§1)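 FP-2 (30 nM) was preincubated 30 min at room temperature with compound in 100 mM sodium acetate, 10 mM DTT, pH 5.5, with DMSO at most 1%. The fluorescence increase was then monitored for 30 min at room temperature. Percent inhibition was screened at 10 µM. IC50 values were fitted from percent inhibition versus concentration, using three independent experiments.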

[2] = biological target: Bifunctional dihydrofolate reductase-thymidylate synthase (Plasmodium falciparum K1) (UniProt P13922); assay: Inhibition of Plasmodium falciparum DHFR at 10 uM using DHF as substrate preincubated for 15 mins followed DHF addition measured after 15 mins by spectrophotometric method
Chain of Bifunctional dihydrofolate reductase-thymidylate synthase (Plasmodium falciparum K1) (P13922 whole entry, looked up): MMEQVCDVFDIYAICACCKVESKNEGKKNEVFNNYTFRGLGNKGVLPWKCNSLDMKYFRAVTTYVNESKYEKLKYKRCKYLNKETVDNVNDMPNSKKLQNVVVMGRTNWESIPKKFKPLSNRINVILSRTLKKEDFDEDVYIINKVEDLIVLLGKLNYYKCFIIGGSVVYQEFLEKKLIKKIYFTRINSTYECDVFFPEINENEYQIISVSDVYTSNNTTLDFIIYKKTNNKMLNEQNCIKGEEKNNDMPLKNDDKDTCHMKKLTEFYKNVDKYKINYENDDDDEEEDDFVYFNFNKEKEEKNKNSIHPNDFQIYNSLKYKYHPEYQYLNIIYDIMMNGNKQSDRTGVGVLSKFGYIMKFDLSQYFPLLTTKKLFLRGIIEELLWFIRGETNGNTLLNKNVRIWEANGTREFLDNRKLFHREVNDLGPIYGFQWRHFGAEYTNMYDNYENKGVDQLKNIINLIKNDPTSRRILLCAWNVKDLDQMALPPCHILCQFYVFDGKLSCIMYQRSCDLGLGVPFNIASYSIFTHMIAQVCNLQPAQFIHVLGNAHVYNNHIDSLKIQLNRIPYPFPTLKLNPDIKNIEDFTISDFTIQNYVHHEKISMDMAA
Procedure, shortened: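 Purified P. falciparum DHFR was preincubated 15 min on ice with compound in 100 uM NADPH, 50 mM TES pH 7.0, 1 mM EDTA, 75 mM 2-mercaptoethanol and 1 mg/mL BSA. DHF was then added to start the reaction. NADPH oxidation was followed at 340 nm, and percent inhibition was taken at 10 µM.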

[3] = biological target: T2, Bifunctional dihydrofolate reductase-thymidylate synthase (Plasmodium falciparum K1, UniProt P13922); assay: Inhibition of Plasmodium falciparum DHFR
T2 sequence (P13922 whole entry): as the sequence (P13922 whole entry, looked up) above
Procedure, shortened: (§2)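 Purified PfDHFR was preincubated with graded compound concentrations for 15 min on ice in 100 uM NADPH, 50 mM TES pH 7.0, 1 mM EDTA, 75 mM 2-mercaptoethanol and 1 mg/mL BSA. DHF was then added to start the reaction, and NADPH oxidation was followed at 340 nm. IC50 came from percent-inhibition versus concentration plots, three independent experiments.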

[4] = biological target: T2, Bifunctional dihydrofolate reductase-thymidylate synthase; assay: Inhibition of Plasmodium falciparum DHFR using DHF as substrate preincubated for 15 mins followed DHF addition measured after 15 mins by spectrophotometric method; procedure, shortened: as §2
Plasmodium falciparum [5] = assay: Antimalarial activity against mid-ring stage of multidrug-sensitive Plasmodium falciparum 3D7 infected in human O-positive erythrocytes after 72 hrs by SYBR Green I dye-based fluorescence assay; assay type: functional, organism-based; settings: 3D7, 72 h
Procedure, shortened: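 Cultures were synchronised with 5% sorbitol to over 80% rings, and parasites at mid-ring stage (6–10 h post-invasion) were used at 1% parasitemia and 2% hematocrit. […] Growth ran 72 h at 37 °C under 5% CO₂, 5% O₂, 90% N₂. Cells were lysed in saponin/Triton X-100 buffer with 5X SYBR Green I, kept 2 h in the dark, and fluorescence was read at 485/535 nm.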

Falcipain 2 [6] = biological target: T3, Falcipain 2 (Plasmodium falciparum, UniProt Q9N6S8); assay: Inhibition of Plasmodium falciparum FP2 using Z-Leu-Arg-AMC as substrate preincubated for 30 min followed by substrate addition measured after 30 mins by spectrofluorimetric method; procedure, shortened: as §1
T3 sequence (Q9N6S8 whole entry): T1 sequence (whole entry)

Falcipain 2 [7] = biological target: T3, Falcipain 2; assay: Inhibition of Plasmodium falciparum FP2; procedure, shortened: as §1
Plasmodium falciparum [8] = assay: Antimalarial activity against mid-ring stage of Plasmodium falciparum Fab9 infected in human O-positive erythrocytes after 72 hrs by SYBR Green I dye-based fluorescence assay; assay type: functional, organism-based; settings: Fab9, 72 h
Procedure, shortened: (§3)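 Sorbitol-synchronised (>80% ring) […] cultures were used at the mid-ring stage (6-10 h post-invasion), at 1% parasitemia and 2% hematocrit, with serial compound dilutions (Dd2 top concentration 10 µM). Incubation was 72 h at 37 °C under 5% CO₂/5% O₂/90% N₂. Cells were then lysed with saponin/Triton X-100 buffer containing 5X SYBR Green I, kept 2 h in the dark, and read at ex 485/em 535 nm.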

Plasmodium falciparum [9] = assay: Antimalarial activity against mid-ring stage of Plasmodium falciparum GB4 infected in human O-positive erythrocytes after 72 hrs by SYBR Green I dye-based fluorescence assay; assay type: functional, organism-based; settings: GB4, 72 h; procedure, shortened: as §3
Plasmodium berghei = assay: In vivo antimalarial activity against Plasmodium berghei ANKA infected in BALB/c mouse assessed as reduction in parasitemia at 20 mg/kg, po administered daily for 4 days by Giemsa staining-based method; assay type: functional, organism-based
Procedure, shortened: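 BALB/c mice were infected with P. berghei ANKA. Starting 24 h later, they received 20 mg/kg test compound or control orally once daily for 4 days. Parasitemia was counted on Giemsa-stained blood smears every day over 10 days.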

Plasmodium falciparum [10] = assay: Antimalarial activity against mid-ring stage of chloroquine-resistant Plasmodium falciparum Dd2 infected in human O-positive erythrocytes after 72 hrs by SYBR Green I dye-based fluorescence assay; assay type: functional, organism-based; settings: Dd2, 72 h; procedure, shortened: as §3

| Structure (SMILES) | inhibition [1] [%] | inhibition [2] [%] | IC50 [4] [nM] | IC50 (Falcipain 2 [6]) [µM] | other results |
| --- | --- | --- | --- | --- | --- |
| COc1ccc(C(=O)NCCc2ccc(CNc3ccc4nc(N)nc(N)c4c3)cc2)cc1Cl | 37.6 | 51.2 | – | – | – |
| CC1(C)N=C(N)N=C(N)N1c1ccc(Cl)cc1 [CHLORCYCLOGUANIL HYDROCHLORIDE] | – | – | – | – | IC50 [3]: 1.5 nM |
| COc1ccc(C(=O)NCCc2ccc(CNc3ccc4nc(N)nc(N)c4c3)cc2)cc1 | 21.2 | 95.1 | 157 | – | – |
| Nc1nc(N)c2cc(NCc3ccc(CCNC(=O)c4ccc5ccccc5c4)cc3)ccc2n1 | 46.4 | 100 | 67.9 | – | – |
| Nc1nc(N)c2cc(NCc3ccc(CCNC(=O)c4ccco4)cc3)ccc2n1 | 28.9 | 97.8 | 107 | – | – |
| Nc1nc(N)c2cc(NCc3ccc(CCNC(=O)c4ccc(F)cc4)cc3)ccc2n1 | 52.7 | 96.7 | 118 | 6.7 | IC50 (Plasmodium falciparum [5]): 391 nM |
| Cc1nc(N)nc(N)c1OCCCOc1cc(Cl)c(Cl)cc1Cl | – | – | – | – | IC50 [3]: 229 nM |
| Nc1nc(N)c2cc(NCc3ccc(CCNC(=O)c4ccc5c(c4)OCO5)cc3)ccc2n1 | 59.2 | 100 | 26.2 | 5.1 | IC50 (Plasmodium falciparum [5]): 78.6 nM |
| Nc1nc(N)c2cc(NCc3ccc(CCNC(=O)c4ccncc4)cc3)ccc2n1 | 22.9 | 51.5 | – | – | – |
| COc1ccc(OC)c(CNc2ccc3nc(N)nc(N)c3c2Cl)c1 | – | – | – | – | IC50 [3]: 0.39 nM |
| O=C(CCc1ccc(S(=O)(=O)NCCc2ccccc2)cc1)Nc1ccc2c(c1)OCCO2 | – | – | – | – | IC50 [3]: 35500 nM; IC50 (Falcipain 2 [7]): 54.2 µM |
| Nc1nc(N)c2cc(NCc3ccc(CCNC(=O)c4ccc(C(F)(F)F)cc4)cc3)ccc2n1 | 21.5 | 96.4 | 21.3 | – | – |
| Nc1nc(N)c2cc(NCc3ccc(CCNC(=O)c4ccc(Cl)cc4F)cc3)ccc2n1 | 62.4 | 68.2 | – | 9.1 | – |
| Nc1nc(N)c2cc(NCc3ccc(CCNC(=O)c4cccs4)cc3)ccc2n1 | 67.6 | 97.4 | 84.1 | 10 | IC50 (Plasmodium falciparum [5]): 53.1 nM; IC50 (Plasmodium falciparum [8]): 14.2 nM; IC50 (Plasmodium falciparum [9]): 23.4 nM; Activity (Plasmodium berghei): Active; IC50 (Plasmodium falciparum [10]): 1200 nM |
| Nc1nc(N)c2cc(NCc3ccc(CCNC(=O)Cc4ccccc4)cc3)ccc2n1 | 65 | 92.4 | 70.1 | 7.6 | IC50 (Plasmodium falciparum [5]): 266 nM |
